Consider three compounds from publication PMC6147618 (Molecules : A Journal of Synthetic Chemistry and Natural …, 2005).

One data set deals with Caco-2 monolayers. The experiment in a line: Caco-2 monolayer permeability. The format is in vitro ADME. To be noted: Hank's balanced salt solution, 25 mM HEPES pH 7.4, 37°C. Put shortly:
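Caco-2 cells were grown in DMEM with 10% foetal bovine serum, 2mM L-glutamine and 1% non-essential amino acids, at 37°C, 95% humidity and 5% CO2, on Transwell polycarbonate inserts. Transport was run in air at 37°C and 95% humidity, in HBSS with 25mM HEPES (pH 7.4). Values are means ± sd of 5 monolayers, or n = 3 for co-incubation experiments.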

A further data set relates to P450. To be noted: cited from earlier work.

For the compound `O=C(/C=C/c1ccc(O)c(O)c1)O[C@@H](C(=O)O)[C@@H](OC(=O)/C=C/c1ccc(O)c(O)c1)C(=O)O` [cichoric acid], in the data set on Caco-2 monolayers, the “diffusion across the Caco-2 monolayers” value is reported as “non-diffusing”.

For `C/C=C\C=C/CC/C=C/C=C/C(=O)NCC(C)C` [compound 1, (2E,4E,8Z,10Z)-N-isobutyldodeca-2,4,8,10-tetraenamide], the P450-mediated metabolism result in the data set on P450 (in the absence of alkylamide 3) is “rapid metabolism”. As to `C#CC#CCCCC/C=C/C(=O)NCC(C)C` [compound 3, (2E)-N-isobutylundeca-2-ene-8,10-diynamide], the “effect on P450-mediated metabolism of alkylamide 1” value with P450 (alkylamide 3 present together with 1) is reported as “prevented the rapid metabolism of 1”. Moreover, the “diffusion across the Caco-2 monolayers” value in the data set on Caco-2 monolayers is reported as “rapidly diffuse”.
